The source made the active and inactive calls. The calls are words filed in the database; no cut-off is given here.
Key:
Nucleic Acid [1] = experiment: Binding affinity to human fluorescent labeled oligonucleotide F21T telomeric G-quadruplex DNA assessed as change in melting temperature at 1 uM after 30 secs by FRET assay; format: nucleic-acid assay
Nucleic Acid [2] = experiment: Binding affinity to hairpin fluorescent labeled oligonucleotide F10T duplex DNA assessed as change in melting temperature at 1 uM after 30 secs by FRET assay
[3] = biological target: Telomerase reverse transcriptase (Homo sapiens, UniProt O14746); experiment: Inhibition of human telomerase in cell free system after 1 min by TRAP-LIG assay; settings: in the assay text read “after 20 mins” for “after 1 min”
Procedure, shortened: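 TRAP-LIG used 500 ng protein extract from exponentially growing MCF-7 cells to extend 0.1 µg TS primer. The buffer was 20 mM Tris-HCl pH 8.3, 68 mM KCl, 1.5 mM MgCl2, 1 mM EGTA and 0.05% Tween 20, with 125 µM dNTPs and BSA, plus ligand at various concentrations or none. After 20 min elongation and purification, products were amplified with ACX/TS primers and Taq for 35 cycles (94 °C 30 s, 61 °C 1 min, 72 °C 1 min).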

Nucleic Acid [4] = experiment: Binding affinity to human fluorescent labeled oligonucleotide F21T telomeric G-quadruplex DNA assessed as change in melting temperature at 1 uM by FRET assay in presence of duplex DNA competitor ds26; format: nucleic-acid assay
Nucleic Acid [5] = experiment: Binding affinity to human biotinylated telomeric HTG21 G-quadruplex DNA assessed as equilibrium dissociation constant by SPR assay; format: nucleic-acid assay
Procedure, shortened: (§1)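 Biotinylated HTG21 (d(GGG[TTAGGG]3)) or duplex DNA was folded in 50 mM Tris-HCl pH 7.2 with 100 mM KCl. About 1000 RU was captured on flow cells 1 and 2, with the third cell as blank. Six ligand concentrations from 0.15625 µM upward were injected for 150 s association and 300 s dissociation at 25 °C. KD came from global Langmuir fitting of the kinetics.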

Nucleic Acid [6] = experiment: Binding affinity to human biotinylated duplex DNA assessed as equilibrium dissociation constant upto 10 to 20 uM by SPR assay; format: nucleic-acid assay; procedure, shortened: as §1
Nucleic Acid [7] = experiment: Binding affinity to human telomeric HTG21 G-quadruplex DNA after 6 hrs by CD spectroscopy; format: nucleic-acid assay
Procedure, shortened: (§2)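 HTG21 in 10 mM Tris-HCl pH 7.2 with 100 mM KCl was titrated with ligand at 0–5 mol equiv. Samples were heated to 95 °C, cooled slowly to room temperature and held at 4 °C for at least 6 h. CD was scanned at 230–450 nm in a 4 mm quartz cuvette with 1 nm bandwidth, 1 nm steps and 0.5 s per point.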

HL-60 [8] = experiment: Cytotoxicity against human HL60 cells assessed as cell viability after 48 hrs by MTT assay; format: functional, cell-based; settings: HL-60, 48 h
Procedure, shortened: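 HL60 cells were seeded at 1.0 × 10³ per well and exposed to a range of compound concentrations for 48 h at 37 °C in 5% CO2. MTT (5 mg/mL) was added for 4 h, formazan was dissolved in DMSO and OD was read at 570 nm. Each dose was run in triplicate, and IC50 was taken from mean OD versus concentration curves.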

HL-60 [9] = experiment: Cytotoxicity against human HL60 cells assessed as decrease in population doubling at 2.5 uM after 8 days; format: functional, cell-based
HL-60 [10] = experiment: Growth inhibition of human HL60 cells assessed as decrease in population doubling at 2.5 uM after 12 days; format: functional, cell-based
HL-60 [11] = experiment: Growth inhibition of human HL60 cells assessed as decrease in population doubling at 1.25 uM after 12 days; format: functional, cell-based
HL-60 [12] = experiment: Growth inhibition of human HL60 cells assessed as decrease in population doubling at 0.625 uM after 16 days; format: functional, cell-based
HL-60 [13] = experiment: Induction of senescence in human HL60 cells assessed enlarged cells measured every 4 days for 16 days by optical microscopy; format: functional, cell-based
Procedure, shortened: (§3)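 After 16 days of long-term HL60 culture with ligand renewed every 4 days (1.25 µM shown, versus 0.1% DMSO), cells were fixed in 2% formaldehyde/0.2% glutaraldehyde for 15 min at room temperature. They were washed with PBS and stained overnight at 37 °C with X-gal (1 mg/mL). SA-β-Gal and enlarged or flattened morphology were scored by optical microscopy.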

HL-60 [14] = experiment: Induction of senescence in human HL60 cells assessed flattened cells measured every 4 days for 16 days by optical microscopy; format: functional, cell-based; procedure, shortened: as §3
HL-60 [15] = experiment: Induction of senescence in human HL60 cells assessed as beta galactosidase activity at 1.25 uM measured every 4 days for 16 days; format: functional, cell-based; procedure, shortened: as §3
HL-60 [16] = experiment: Induction of telomere shortening in human HL60 cells at 1.25 uM after 16 days by telomeric restriction fragment length assay; format: functional
Procedure, shortened: (§4)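 HL60 cells were treated with ligand (0.625 or 1.25 µM) or 0.1% DMSO for 16 days. Genomic DNA was digested with HinfI/RsaI and run on a 0.8% agarose gel, then blotted to nylon and fixed at 120 °C for 20 min. The blot was hybridized with a DIG-labeled telomeric probe, bound with anti-DIG-alkaline phosphatase and detected by chemiluminescence.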

HL-60 [17] = experiment: Induction of telomere shortening in human HL60 cells at 0.625 uM after 16 days by telomeric restriction fragment length assay; format: functional, cell-based; procedure, shortened: as §4
Nucleic Acid [18] = experiment: Binding affinity to human oligonucleotide telomeric HT6 G-quadruplex DNA by NMR spectroscopy; format: nucleic-acid assay
Procedure, shortened: (§5)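 1H NMR titration at 400 MHz and 25 °C of 0.5 mM [d(TTAGGG)]4 in 90% H2O/10% D2O with 25 mM potassium phosphate (pH 7.0) and 150 mM KCl. Ligand:quadruplex ratios were 0, 0.25, 0.5, 1 and 2. Water was suppressed by Watergate. Shifts and broadening of DNA signals were followed. The oligonucleotide was HPLC-purified.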

Nucleic Acid [19] = experiment: Binding affinity to human oligonucleotide telomeric HT6 G-quadruplex DNA at 0.5:1 ligand to quadruplex ratio by NMR spectroscopy; format: nucleic-acid assay; procedure, shortened: as §5
Nucleic Acid [20] = experiment: Binding affinity to A3 site of human oligonucleotide telomeric HT6 G-quadruplex DNA by NMR spectroscopy; format: nucleic-acid assay; procedure, shortened: as §5
Nucleic Acid [21] = experiment: Binding affinity to G4 site of human oligonucleotide telomeric HT6 G-quadruplex DNA by NMR spectroscopy; format: nucleic-acid assay; procedure, shortened: as §5
Nucleic Acid [22] = experiment: Binding affinity to human telomeric HTG21 G-quadruplex DNA after 6 hrs in presence of K+ ions by CD spectroscopy; format: nucleic-acid assay; procedure, shortened: as §2

Sequence of Telomerase reverse transcriptase (O14746 whole entry): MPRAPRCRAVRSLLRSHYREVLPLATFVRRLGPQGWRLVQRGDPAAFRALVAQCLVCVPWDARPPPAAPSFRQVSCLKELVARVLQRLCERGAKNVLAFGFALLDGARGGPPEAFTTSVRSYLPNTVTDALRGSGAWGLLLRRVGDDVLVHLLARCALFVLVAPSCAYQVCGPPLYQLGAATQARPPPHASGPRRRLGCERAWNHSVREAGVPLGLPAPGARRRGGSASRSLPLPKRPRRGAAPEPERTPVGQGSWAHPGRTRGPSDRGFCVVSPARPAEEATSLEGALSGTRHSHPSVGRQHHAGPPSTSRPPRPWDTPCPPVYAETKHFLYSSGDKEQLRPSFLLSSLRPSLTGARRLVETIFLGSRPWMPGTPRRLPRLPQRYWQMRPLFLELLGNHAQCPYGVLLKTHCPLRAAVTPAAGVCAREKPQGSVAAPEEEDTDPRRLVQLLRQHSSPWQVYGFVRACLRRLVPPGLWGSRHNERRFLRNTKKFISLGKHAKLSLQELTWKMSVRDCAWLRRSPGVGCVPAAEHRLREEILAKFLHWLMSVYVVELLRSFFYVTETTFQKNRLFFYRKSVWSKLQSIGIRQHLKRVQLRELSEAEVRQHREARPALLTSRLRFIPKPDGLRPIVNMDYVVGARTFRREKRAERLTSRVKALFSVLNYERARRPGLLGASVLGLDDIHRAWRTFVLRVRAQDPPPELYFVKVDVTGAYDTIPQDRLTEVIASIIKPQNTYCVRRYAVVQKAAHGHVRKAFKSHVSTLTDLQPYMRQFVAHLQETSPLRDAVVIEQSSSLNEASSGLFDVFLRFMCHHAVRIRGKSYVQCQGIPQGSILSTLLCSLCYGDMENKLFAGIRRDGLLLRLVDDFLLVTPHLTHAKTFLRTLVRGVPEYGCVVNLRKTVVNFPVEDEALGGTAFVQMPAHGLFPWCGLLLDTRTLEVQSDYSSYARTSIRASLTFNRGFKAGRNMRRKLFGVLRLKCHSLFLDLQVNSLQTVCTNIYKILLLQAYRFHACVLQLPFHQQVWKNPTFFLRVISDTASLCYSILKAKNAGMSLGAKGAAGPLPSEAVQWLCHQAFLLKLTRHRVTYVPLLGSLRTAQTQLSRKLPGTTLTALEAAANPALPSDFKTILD

SMILES | ΔTm (Nucleic Acid [1]) [°C] | ΔTm (Nucleic Acid [2]) [°C] | Activity (Nucleic Acid [4]) | further results
CN(C)CCCNc1nc(-c2ccc(Cl)cc2NC(=O)CCN2CCCC2)nc2ccccc12 | 12.8 | 0.2 | – | –
CN(C)CCCNc1nc(-c2ccc(Cl)cc2NC(=O)CCCN2CCN(C)CC2)nc2ccccc12 | 14.7 | 0.4 | Active | IC50 [3]: 7.7 µM; Kd (Nucleic Acid [5]): 0.278 µM; Activity (Nucleic Acid [6]): inactive; Activity (Nucleic Acid [7]): Active
CN(C)CCCNc1nc(-c2ccc(Cl)cc2N)nc2ccccc12 | 0.7 | 0.3 | – | –
CN(C)CCCNc1nc(-c2ccc(Cl)cc2NC(=O)CCN2CCOCC2)nc2ccccc12 | 8.4 | 0.1 | Active | –
CN(C)CCCNc1nc(-c2ccc(Cl)cc2NC(=O)CCCN2CCOCC2)nc2ccccc12 | 9.8 | 0.1 | Active | –
CN(C)CCCNc1nc(-c2ccc(Cl)cc2NC(=O)CN2CCCCC2)nc2ccccc12 | 5.4 | 0.2 | – | –
CN(C)CCCNCCC(=O)Nc1cc(Cl)ccc1-c1nc(NCCCN(C)C)c2ccccc2n1 | – | – | – | Activity (Nucleic Acid [7]): Active
CN(C)CCCNc1c2ccccc2nc2c1[nH]c1ccccc12 | 9.9 | 5.5 | inactive | –
CN(C)CCCNc1nc(-c2ccc(Cl)cc2NC(=O)CCCN2CCCCC2)nc2ccccc12 | 11.6 | 0.2 | – | –
CN(C)CCCNc1nc(-c2ccc(Cl)cc2NC(=O)CCN2CCCCC2)nc2ccccc12 | 11.8 | 0.2 | – | –
CN(C)CCCNc1nc(-c2ccc(Cl)cc2NC(=O)CN2CCOCC2)nc2ccccc12 | 3.9 | 0 | Active | –
CN(C)CCCNc1nc(-c2ccc(Cl)cc2NC(=O)CCN2CCN(C)CC2)nc2ccccc12 | 15.5 | 0.3 | Active | IC50 [3]: 7.4 µM; IC50 (HL-60 [8]): 9.6 µM; Activity (HL-60 [9]): Active; growth inhibition (GI) (HL-60 [10]): Active; growth inhibition (GI) (HL-60 [11]): Active; growth inhibition (GI) (HL-60 [12]): Active; Activity (HL-60 [13]): Active; Activity (HL-60 [14]): Active; Activity (HL-60 [15]): Active; Activity (HL-60 [16]): 1.2 kilobase; Activity (HL-60 [17]): Active; Kd (Nucleic Acid [5]): 0.314 µM; Activity (Nucleic Acid [6]): inactive; Activity (Nucleic Acid [7]): Active; Activity (Nucleic Acid [18]): Active; Activity (Nucleic Acid [19]): Active; Activity (Nucleic Acid [20]): Active; Activity (Nucleic Acid [21]): Active
CN(C)CCCNc1nc(-c2ccc(Cl)cc2NC(=O)CN2CCN(C)CC2)nc2ccccc12 | 10.1 | 0.3 | Active | IC50 [3]: 29.3 µM; Activity (Nucleic Acid [22]): Active; Kd (Nucleic Acid [5]): 2.11 µM; Activity (Nucleic Acid [6]): inactive

The next lines start with results.

ΔTm (Nucleic Acid [1]) [°C] | ΔTm (Nucleic Acid [2]) [°C] | Activity (Nucleic Acid [4]) | SMILES | further results
14.4 | 0.1 | – | CCN(CC)CCC(=O)Nc1cc(Cl)ccc1-c1nc(NCCCN(C)C)c2ccccc2n1 | –
4.5 | 0.1 | – | CCN(CC)CC(=O)Nc1cc(Cl)ccc1-c1nc(NCCCN(C)C)c2ccccc2n1 | –
9.6 | 0.2 | – | CN(C)CCCNc1nc(-c2ccc(Cl)cc2NC(=O)CNCCN2CCCCC2)nc2ccccc12 | –
7.4 | 0.1 | – | CN(C)CCCNc1nc(-c2ccc(Cl)cc2NC(=O)CN2CCCC2)nc2ccccc12 | –
10.4 | 0.3 | – | CN(C)CCCNc1nc(-c2ccc(Cl)cc2NC(=O)CNCCN2CCCC2)nc2ccccc12 | –
12.3 | 0.2 | – | CCN(CC)CCCNCC(=O)Nc1cc(Cl)ccc1-c1nc(NCCCN(C)C)c2ccccc2n1 | –
13 | 0.3 | Active | CN(C)CCCNCC(=O)Nc1cc(Cl)ccc1-c1nc(NCCCN(C)C)c2ccccc2n1 | Kd (Nucleic Acid [5]): 0.337 µM; Activity (Nucleic Acid [6]): inactive

Reference: ChEMBL document CHEMBL2203100, “Disubstituted quinazoline derivatives as a new type of highly selective ligands for telomeric G-quadruplex DNA” (Eur J Med Chem, 2012)
